Test results reported in ChEMBL document CHEMBL4765452, “Discovery of (E)-N-(4-methyl-5-(3-(2-(pyridin-2-yl)vinyl)-1H-indazol-6-yl)thiazol-2-yl)-2-(4-methylpiperazin-1-yl)acetamide (IHMT-TRK-284) as a novel orally available type II TRK kinase inhibitor capable of overcoming multiple resistant mutants” (Eur J Med Chem, 2020).

Experiments:
[1] = target: VEGFR2 (vascular endothelial growth factor receptor 2), wild type, TEL fusion (Homo sapiens, UniProt P35968); experiment: Inhibition of wild type TEL fused VEGFR2 (unknown origin) transfected in mouse BAF3 cells assessed as growth inhibition after 72 hrs by CCK8 assay; assay type: cell-based; settings: mouse BaF3 cells transfected with wild type TEL-fused VEGFR2
[2] = Antiproliferative activity in mouse BAF3 cells assessed as growth inhibition after 72 hrs by CCK8 assay; assay type: cell-based
How it was run: (§1)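 TEL- or LMNA-fusion isogenic BaF3 lines grown in RPMI 1640 with 10% FBS and 1% penicillin/streptomycin at 37 °C, 5% CO₂; suspension cells collected by spinning at 800 rpm for 4 min before use; growth inhibition scored as GI₅₀.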

[3] = target: High affinity nerve growth factor receptor (Homo sapiens, UniProt P04629); experiment: Inhibition of wild type TEL fused TRKA (unknown origin) transfected in mouse BAF3 cells assessed as growth inhibition after 72 hrs by CCK8 assay; assay type: cell-based
[4] = system: BaF3; experiment: Inhibition of LMNA fused TRKA F589L mutant (unknown origin) transfected in mouse BAF3 cells assessed as growth inhibition after 72 hrs by CCK8 assay; assay type: cell-based; settings: Homo sapiens; how it was run: as §1
[5] = system: BaF3; experiment: Antitumor activity against mouse BAF3 cells harboring TEL fused TRKA allografted in nude mouse assessed as tumor growth inhibition at 80 mg/kg, po administered once daily for 10 days relative to control; assay type: functional; settings: 240 h, time 10 day, read-out: TGI
How it was run: (§2)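 Nu/nu mice given 1 million BaF3 cells (TEL-TRKA, TEL-TRKB, TEL-TRKC, LMNA-TRKA-F589L or LMNA-TRKA-G667S) in DMEM, 1:1 with matrigel, injected subcutaneously into the right flank; oral gavage began at 200–400 mm³, 5 mice per group, compound in 0.5% methylcellulose/0.4% Tween 80 in ddH₂O, 10 days; tumor volume [(W²×L)/2] and body weight recorded daily; TGI versus vehicle.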

[6] = Antiproliferative activity against human KM-12-LUC cells harboring […] fused TRKA assessed as growth inhibition after 72 hrs by CCK8 assay; assay type: functional; settings: KM12-Luc
How it was run: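 KM-12-LUC cells seeded at 3 × 10⁴ cells/mL, incubated overnight at 37 °C, 5% CO₂, then medium replaced with fresh medium containing a range of compound concentrations for 72 h; viability read by CCK-8 absorbance at 450 nm, normalized to DMSO control, GI₅₀ from curve fitting.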

[7] = system: BaF3; experiment: Antitumor activity against mouse BAF3 cells harboring TEL fused TRKC allografted in nude mouse assessed as tumor growth inhibition at 80 mg/kg, po administered once daily for 10 days relative to control; assay type: functional; settings: 240 h, time 10 day, read-out: TGI; how it was run: as §2
[8] = system: BaF3; experiment: Inhibition of LMNA fused TRKA V573M mutant (unknown origin) transfected in mouse BAF3 cells assessed as growth inhibition after 72 hrs by CCK8 assay; assay type: cell-based; settings: Homo sapiens
[9] = Antitumor activity against human […] cells xenografted in nude mouse assessed as tumor growth inhibition at 80 mg/kg, po administered once daily for 10 days relative to control; assay type: functional; settings: KM12-Luc, 240 h, time 10 day, read-out: TGI
How it was run: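 Nu/nu mice given 5 million KM-12-LUC cells in DMEM, 1:1 with matrigel, injected subcutaneously into the right flank; oral gavage started at tumor size 150–200 mm³, 5 mice per group, compound in 0.5% methylcellulose/0.4% Tween 80 in ddH₂O; body weight and tumor volume [(W²×L)/2] measured daily; TGI versus vehicle.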

[10] = system: High affinity nerve growth factor receptor (Homo sapiens), P04629 [G667C]; experiment: Inhibition of LMNA fused TRKA G667C mutant (unknown origin) transfected in mouse BAF3 cells assessed as growth inhibition after 72 hrs by CCK8 assay; assay type: cell-based; how it was run: as §1
[11] = system: BaF3; experiment: Inhibition of LMNA fused TRKA G667S mutant (unknown origin) transfected in mouse BAF3 cells assessed as growth inhibition after 72 hrs by CCK8 assay; assay type: cell-based; settings: Homo sapiens

Chain of VEGFR2 (vascular endothelial growth factor receptor 2), wild type, TEL fusion (P35968 whole entry, the tested form may be a part): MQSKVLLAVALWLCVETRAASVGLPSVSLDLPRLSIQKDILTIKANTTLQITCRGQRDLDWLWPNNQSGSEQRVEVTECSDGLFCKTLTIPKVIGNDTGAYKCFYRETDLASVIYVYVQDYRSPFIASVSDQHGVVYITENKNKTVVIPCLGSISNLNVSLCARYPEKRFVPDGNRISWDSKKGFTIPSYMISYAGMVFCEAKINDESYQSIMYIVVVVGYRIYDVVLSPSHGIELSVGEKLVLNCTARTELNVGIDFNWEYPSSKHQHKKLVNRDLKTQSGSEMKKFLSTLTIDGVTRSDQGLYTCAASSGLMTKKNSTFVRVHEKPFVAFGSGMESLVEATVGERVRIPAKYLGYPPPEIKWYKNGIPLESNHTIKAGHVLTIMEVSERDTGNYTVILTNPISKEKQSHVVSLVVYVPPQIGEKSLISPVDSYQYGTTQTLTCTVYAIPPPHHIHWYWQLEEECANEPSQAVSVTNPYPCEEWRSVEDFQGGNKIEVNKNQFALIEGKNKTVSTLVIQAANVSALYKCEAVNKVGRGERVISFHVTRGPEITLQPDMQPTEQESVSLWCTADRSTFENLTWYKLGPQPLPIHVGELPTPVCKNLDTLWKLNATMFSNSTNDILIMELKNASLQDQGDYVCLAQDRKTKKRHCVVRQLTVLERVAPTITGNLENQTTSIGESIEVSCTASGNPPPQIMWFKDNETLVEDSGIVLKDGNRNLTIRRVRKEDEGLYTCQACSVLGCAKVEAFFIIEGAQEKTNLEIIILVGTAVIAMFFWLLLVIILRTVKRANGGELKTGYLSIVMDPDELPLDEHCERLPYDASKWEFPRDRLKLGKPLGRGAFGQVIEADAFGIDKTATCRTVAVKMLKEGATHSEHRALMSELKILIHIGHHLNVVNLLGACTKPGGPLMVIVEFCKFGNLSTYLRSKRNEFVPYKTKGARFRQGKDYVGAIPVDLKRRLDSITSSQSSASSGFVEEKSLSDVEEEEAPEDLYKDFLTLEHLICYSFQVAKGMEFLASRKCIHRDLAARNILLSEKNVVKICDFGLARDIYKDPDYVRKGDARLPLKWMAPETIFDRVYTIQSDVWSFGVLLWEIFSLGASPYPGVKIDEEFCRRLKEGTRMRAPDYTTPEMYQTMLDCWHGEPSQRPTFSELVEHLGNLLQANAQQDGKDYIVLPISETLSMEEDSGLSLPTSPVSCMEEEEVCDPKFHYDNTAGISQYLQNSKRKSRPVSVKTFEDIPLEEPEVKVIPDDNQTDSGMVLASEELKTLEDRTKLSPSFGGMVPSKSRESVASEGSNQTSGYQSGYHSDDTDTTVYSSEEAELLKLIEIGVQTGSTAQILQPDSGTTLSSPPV
Chain of High affinity nerve growth factor receptor (P04629 33-796 limits assumed): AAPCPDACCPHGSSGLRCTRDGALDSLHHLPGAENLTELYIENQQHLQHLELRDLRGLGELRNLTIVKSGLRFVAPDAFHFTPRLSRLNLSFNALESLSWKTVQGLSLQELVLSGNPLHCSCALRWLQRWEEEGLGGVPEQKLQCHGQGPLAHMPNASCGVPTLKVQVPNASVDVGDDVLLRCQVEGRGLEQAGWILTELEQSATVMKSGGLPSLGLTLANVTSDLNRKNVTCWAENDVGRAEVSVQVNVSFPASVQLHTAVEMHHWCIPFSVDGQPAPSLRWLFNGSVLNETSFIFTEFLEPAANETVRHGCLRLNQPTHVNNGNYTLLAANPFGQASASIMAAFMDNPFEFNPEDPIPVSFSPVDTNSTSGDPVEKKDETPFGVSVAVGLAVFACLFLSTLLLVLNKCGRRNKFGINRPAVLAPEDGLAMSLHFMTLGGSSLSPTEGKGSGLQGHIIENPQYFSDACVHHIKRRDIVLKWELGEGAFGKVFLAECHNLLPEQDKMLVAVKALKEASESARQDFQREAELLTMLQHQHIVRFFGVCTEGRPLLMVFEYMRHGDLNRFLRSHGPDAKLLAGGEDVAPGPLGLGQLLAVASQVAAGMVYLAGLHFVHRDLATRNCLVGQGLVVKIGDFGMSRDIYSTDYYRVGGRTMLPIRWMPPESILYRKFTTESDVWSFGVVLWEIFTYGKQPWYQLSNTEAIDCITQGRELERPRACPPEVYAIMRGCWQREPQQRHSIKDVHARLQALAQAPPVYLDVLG
Chain of High affinity nerve growth factor receptor (Homo sapiens), P04629 [G667C] (P04629 whole entry G667C, looked up, the tested form may be a part): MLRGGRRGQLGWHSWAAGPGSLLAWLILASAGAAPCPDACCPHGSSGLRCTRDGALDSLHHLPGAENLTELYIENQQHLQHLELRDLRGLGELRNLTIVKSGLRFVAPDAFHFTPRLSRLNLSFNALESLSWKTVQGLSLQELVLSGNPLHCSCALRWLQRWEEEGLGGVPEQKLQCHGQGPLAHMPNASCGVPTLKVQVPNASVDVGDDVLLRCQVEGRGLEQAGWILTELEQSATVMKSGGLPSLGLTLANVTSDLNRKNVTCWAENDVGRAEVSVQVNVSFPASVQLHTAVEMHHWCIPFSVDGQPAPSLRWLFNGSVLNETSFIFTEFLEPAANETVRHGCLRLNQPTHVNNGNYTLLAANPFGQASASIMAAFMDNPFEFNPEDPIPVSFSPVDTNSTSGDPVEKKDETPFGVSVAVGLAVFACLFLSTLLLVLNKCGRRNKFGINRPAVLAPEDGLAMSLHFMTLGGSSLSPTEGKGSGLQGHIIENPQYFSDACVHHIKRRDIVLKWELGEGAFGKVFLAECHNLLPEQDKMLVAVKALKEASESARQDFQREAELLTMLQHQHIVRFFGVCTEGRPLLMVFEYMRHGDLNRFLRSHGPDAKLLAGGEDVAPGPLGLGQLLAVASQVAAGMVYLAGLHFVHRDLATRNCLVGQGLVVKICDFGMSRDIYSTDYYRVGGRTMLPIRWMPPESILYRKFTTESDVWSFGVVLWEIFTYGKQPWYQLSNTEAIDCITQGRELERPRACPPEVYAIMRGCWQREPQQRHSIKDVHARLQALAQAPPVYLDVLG

Row | SMILES | GI50 [3] [nM] | GI50 at 72 h [1] [nM] | GI50 at 72 h [2] [nM] | also measured
1 | Cc1nc(NC(=O)CN2CCN(C)CC2)sc1-c1ccc2c(-c3ccn(C)n3)n[nH]c2c1 | 73 | 351 | 1530 | 
2 | Cc1nc(NC(=O)CN2CCN(C)CC2)sc1-c1ccc2c(-c3cccc(F)c3)n[nH]c2c1 | > 10000 | 1710 | 1740 | 
3 | Cc1nc(NC(=O)Cc2cccc(C(F)(F)F)c2)sc1-c1ccc2c(/C=C/c3ccccn3)n[nH]c2c1 | 2 | 13 | 2310 | 
4 | Cc1nc(NC(=O)C2CCN(C)CC2)sc1-c1ccc2c(/C=C/c3ccccn3)n[nH]c2c1 | 89 | 2040 | 2510 | 
5 | Cc1nc(NC(=O)C2CCNCC2)sc1-c1ccc2c(/C=C/c3ccccn3)n[nH]c2c1 | 145 | 3050 | 8710 | 
6 | COCCOCC(=O)Nc1nc(C)c(-c2ccc3c(/C=C/c4ccccn4)n[nH]c3c2)s1 | 35 | 1780 | 1070 | 
7 | CSCCC(N)C(=O)Nc1nc(C)c(-c2ccc3c(/C=C/c4ccccn4)n[nH]c3c2)s1 (stereo not given) | 13 | 101 | 594 | 
8 | CC(=O)Nc1nc(C)c(-c2ccc3c(/C=C/c4ccccn4)n[nH]c3c2)s1 | 4310 | 301 | 5240 | 
9 | Cc1nc(NC(=O)C(C)C)sc1-c1ccc2c(/C=C/c3ccccn3)n[nH]c2c1 | 251 | 181 | 1580 | 
10 | Cc1nc(NC(=O)CC2CCCNC2)sc1-c1ccc2c(/C=C/c3ccccn3)n[nH]c2c1 (stereo not given) | 300 | 1930 | 8350 | 
11 | Cc1nc(NC(=O)CN2CCN(C)CC2)sc1-c1ccc2c(-c3cncc(F)c3)n[nH]c2c1 | 54 | 1800 | 1690 | 
12 | Cc1nc(NC(=O)Cc2cccc(Cl)c2)sc1-c1ccc2c(/C=C/c3ccccn3)n[nH]c2c1 | 2 | 10 | 4100 | 
13 | O=C(Nc1cnn2ccc(N3CCC[C@@H]3c3cc(F)ccc3F)nc12)N1CC[C@H](O)C1 [LAROTRECTINIB] |  |  | > 10000 | GI50 [4]: 102 nM; inhibition in vivo at 80 mg/kg/day [5]: 38.5%; GI50 [6]: 11 nM; inhibition in vivo at 80 mg/kg/day [7]: 33.8%; GI50 [8]: 258 nM; inhibition in vivo at 80 mg/kg/day [9]: 78.9%; GI50 [10]: 602 nM; GI50 [11]: 148 nM
14 | Cc1nc(NC(=O)C(N)Cc2ccccc2)sc1-c1ccc2c(/C=C/c3ccccn3)n[nH]c2c1 (stereo not given) | 68 | 97 | 708 | 
15 | Cc1nc(NC(=O)CN2CCN(C)CC2)sc1-c1ccc2c(-c3cnc(N)nc3)n[nH]c2c1 | 752 | 5630 | > 10000 | 
16 | Cc1nc(NC(=O)CN2CCN(CCO)CC2)sc1-c1ccc2c(/C=C/c3ccccn3)n[nH]c2c1 | 18 | 81 | 1020 | 
17 | Cc1nc(NC(=O)Nc2cccc(C(F)(F)F)c2)sc1-c1ccc2c(/C=C/c3ccccn3)n[nH]c2c1 | 3 | 4 | 105 | 
18 | COc1ccc(CC(=O)Nc2nc(C)c(-c3ccc4c(/C=C/c5ccccn5)n[nH]c4c3)s2)cc1OC | 40 | 19 | 4870 | 
19 | Cc1nc(NC(=O)CC2CCNCC2)sc1-c1ccc2c(/C=C/c3ccccn3)n[nH]c2c1 | 116 | 982 | > 10000 | 
20 | Cc1nc(NC(=O)CN2CCN(C)CC2)sc1-c1ccc2c(-c3cccnc3)n[nH]c2c1 | 251 | 2630 | 5130 | 
21 | Cc1nc(NC(=O)Cc2cccc3ccccc23)sc1-c1ccc2c(/C=C/c3ccccn3)n[nH]c2c1 | 33 | 15 | 3690 | 
22 | Cc1nc(NC(=O)CC2CCN(C)CC2)sc1-c1ccc2c(/C=C/c3ccccn3)n[nH]c2c1 | 32 | 570 | 1560 | 

Further lines, with some results ahead:

Row | GI50 [3] [nM] | SMILES | GI50 at 72 h [1] [nM] | GI50 at 72 h [2] [nM] | also measured
23 | 3 | Cc1nc(NC(=O)c2cccc(C(F)(F)F)c2)sc1-c1ccc2c(/C=C/c3ccccn3)n[nH]c2c1 | 5 | > 10000 | 
24 | 920 | CN1CCN(Cc2ccc(C(=O)Nc3cccc(Sc4ccc5c(/C=C/c6ccccn6)n[nH]c5c4)c3)cc2C(F)(F)F)CC1 | 13 | 1260 | 
25 | 646 | CN1CCN(Cc2ccc(NC(=O)NCCSc3ccc4c(/C=C/c5ccccn5)n[nH]c4c3)cc2C(F)(F)F)CC1 | 42 |  | 
26 | 736 | CN1CCN(Cc2ccc(NC(=O)CCSc3ccc4c(-c5cccnc5)n[nH]c4c3)cc2C(F)(F)F)CC1 | 9 |  | 
27 | 448 | CN1CCN(Cc2ccc(NC(=O)CCSc3ccc4c(-c5ccncc5)n[nH]c4c3)cc2C(F)(F)F)CC1 | 1 |  | 
28 | 18 | CN1CCN(Cc2ccc(NC(=O)CCSc3ccc4c(/C=C/c5ccncc5)n[nH]c4c3)cc2C(F)(F)F)CC1 | 2 | 543 | 
29 | 516 | Cc1ccc(-c2n[nH]c3cc(SCCC(=O)Nc4ccc(CN5CCN(C)CC5)c(C(F)(F)F)c4)ccc23)cn1 | 1 |  | 
30 | 248 | CN1CCN(Cc2ccc(NC(=O)CC(=O)Nc3ccc4c(/C=C/c5ccccn5)n[nH]c4c3)cc2C(F)(F)F)CC1 | 4 | 2500 | 
31 | 62 | CN1CCN(Cc2ccc(NC(=O)Nc3cccc(Sc4ccc5c(/C=C/c6ccccn6)n[nH]c5c4)c3)cc2C(F)(F)F)CC1 | 15 | 3090 | 
32 | 63 | CN1CCN(Cc2ccc(NC(=O)CCSc3ccc4c(/C=C/c5ccccn5)n[nH]c4c3)cc2C(F)(F)F)CC1 | 2 |  | 
33 | 8 | Cc1nc(NC(=O)c2ccc(CN3CCN(C)CC3)cc2)sc1-c1ccc2c(/C=C/c3ccccn3)n[nH]c2c1 | 12 | 1460 | 
34 | 729 | Cc1n[nH]c2cc(SCCC(=O)Nc3ccc(CN4CCN(C)CC4)c(C(F)(F)F)c3)ccc12 | 9 |  | 
35 | 370 | CN1CCN(Cc2ccc(C(=O)NCCSc3ccc4c(/C=C/c5ccccn5)n[nH]c4c3)cc2C(F)(F)F)CC1 | 41 | 4400 | 
36 | 370 | CN1CCN(Cc2ccc(C(=O)NCCCSc3ccc4c(/C=C/c5ccccn5)n[nH]c4c3)cc2C(F)(F)F)CC1 | 1 |  | 
37 | 88 | CN1CCN(Cc2ccc(NC(=O)CCSc3ccc4c(/C=C/c5cnccn5)n[nH]c4c3)cc2C(F)(F)F)CC1 | 2 | 1640 | 
